Test [1] addresses Toll-like receptor 1/2 (Homo sapiens) (UniProt O60603+Q15399). Nature of the test: Antagonist activity at human TLR1/2 expressed in HEK293 cells assessed as decrease in Pam3CSK4-induced NF-kappaB activation-mediated SEAP production at 10^-9 to 10^-5 M after 24 hrs by Quanti-blue-based assay. The format is cell-based. The procedure, abridged: (§1)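 HEK293 cells stably carrying a human TLR plus an NF-κB-driven SEAP reporter, seeded 5×10^4/well for 24 h at 37 °C, then stimulated: Pam3CSK4 100 µg/mL (TLR1/2), Pam2CSK4 100 µg/mL, poly I:C 5 µg/mL (TLR3), LPS 20 ng/mL (TLR4), flagellin 100 ng/mL (TLR5), R848 1 µg/mL (TLR7, TLR8), CpG-ODN2006 1 µg/mL (TLR9). After 24 h with compound, supernatant mixed with QUANTI-Blue, 1 h 37 °C, OD 620 nm.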

The target in test [2] is Interleukin-1 receptor type 1 (Homo sapiens, UniProt P14778). The test can be described thus: Inhibition of IL1R in TLR null HEK-blue cells assessed as decrease in IL-1beta-stimulated NF-kappaB activation-mediated SEAP production after 24 hrs by Quanti-blue-based assay. The format is cell-based.
Interleukin-1 receptor type 1, sequence (P14778 whole entry): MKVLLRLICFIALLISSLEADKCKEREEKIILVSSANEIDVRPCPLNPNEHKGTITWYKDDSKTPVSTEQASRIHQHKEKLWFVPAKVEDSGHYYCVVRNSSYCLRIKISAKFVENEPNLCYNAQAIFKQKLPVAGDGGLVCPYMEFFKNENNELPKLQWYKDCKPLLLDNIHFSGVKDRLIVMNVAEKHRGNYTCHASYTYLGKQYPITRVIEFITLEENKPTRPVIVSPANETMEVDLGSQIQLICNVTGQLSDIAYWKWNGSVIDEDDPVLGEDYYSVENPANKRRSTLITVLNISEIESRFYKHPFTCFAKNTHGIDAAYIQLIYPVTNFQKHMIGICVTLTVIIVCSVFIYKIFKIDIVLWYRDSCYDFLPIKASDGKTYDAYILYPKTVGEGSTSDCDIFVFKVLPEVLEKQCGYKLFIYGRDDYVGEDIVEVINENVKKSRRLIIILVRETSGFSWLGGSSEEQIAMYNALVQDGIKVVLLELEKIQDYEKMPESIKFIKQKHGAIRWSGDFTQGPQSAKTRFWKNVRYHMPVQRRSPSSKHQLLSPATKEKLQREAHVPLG
Test [3] deals with HeLa. Nature of the test: Cell cycle arrest in human HeLa cells assessed as accumulation at G2/M phase at 10 uM after 24 hrs by propidium iodide staining based flow cytometry (reference value: 15.7%). In kind it is functional. The procedure, abridged: (§2)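 HeLa cells, 3×10^5/well, attached overnight, switched to serum-free medium for synchronisation, then DMSO or 5, 10, 20 µM for 24 h; cells fixed, PI-stained, G0/G1, S and G2/M fractions by flow cytometry; n = 3, mean ± SD.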

For test [4], the target named is Proto-oncogene tyrosine-protein kinase Src (Homo sapiens) (UniProt P12931). Nature of the test: Inhibition of wild-type human partial length SRC (L240 to L536 residues) expressed in bacterial expression system assessed as residual activity at 10 uM by Kinomescan method relative to control.
Proto-oncogene tyrosine-protein kinase Src (Homo sapiens), sequence (P12931 2-536 limits assumed): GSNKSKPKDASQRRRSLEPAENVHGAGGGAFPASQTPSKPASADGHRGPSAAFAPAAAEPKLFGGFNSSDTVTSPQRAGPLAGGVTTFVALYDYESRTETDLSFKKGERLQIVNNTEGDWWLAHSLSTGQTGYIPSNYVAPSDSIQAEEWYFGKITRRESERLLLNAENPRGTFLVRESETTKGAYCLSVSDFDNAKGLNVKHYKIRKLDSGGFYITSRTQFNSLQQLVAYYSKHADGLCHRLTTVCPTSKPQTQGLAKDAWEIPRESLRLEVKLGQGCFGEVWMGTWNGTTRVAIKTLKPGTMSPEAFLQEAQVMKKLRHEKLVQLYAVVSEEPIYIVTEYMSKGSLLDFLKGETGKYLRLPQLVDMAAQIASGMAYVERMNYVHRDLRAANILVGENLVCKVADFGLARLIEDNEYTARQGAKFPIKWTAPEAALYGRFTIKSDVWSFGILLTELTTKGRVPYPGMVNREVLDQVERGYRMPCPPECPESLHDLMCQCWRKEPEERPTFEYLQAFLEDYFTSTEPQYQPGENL
For test [5], the target named is Tyrosine-protein kinase SYK (Mus musculus) (UniProt P48025). Nature of the test: Inhibition of LPS-induced SYK phosphorylation in mouse RAW264.7 cells preincubated for 1 hr followed by LPS stimulation for 30 mins by Western blot method. The format is cell-based. The procedure, abridged: (§3)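 RAW 264.7 cells, 3×10^6 per dish overnight, pretreated 1 h with 1, 5 or 10 µM, then LPS 100 ng/mL for 15 or 30 min; nuclear/cytoplasmic lysates (20–30 µg) run on 10% SDS-PAGE, immunoblotted for phospho/total proteins, GAPDH loading control, ECL, densitometry; three independent experiments.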
Tyrosine-protein kinase SYK (Mus musculus), sequence (P48025 whole entry, looked up): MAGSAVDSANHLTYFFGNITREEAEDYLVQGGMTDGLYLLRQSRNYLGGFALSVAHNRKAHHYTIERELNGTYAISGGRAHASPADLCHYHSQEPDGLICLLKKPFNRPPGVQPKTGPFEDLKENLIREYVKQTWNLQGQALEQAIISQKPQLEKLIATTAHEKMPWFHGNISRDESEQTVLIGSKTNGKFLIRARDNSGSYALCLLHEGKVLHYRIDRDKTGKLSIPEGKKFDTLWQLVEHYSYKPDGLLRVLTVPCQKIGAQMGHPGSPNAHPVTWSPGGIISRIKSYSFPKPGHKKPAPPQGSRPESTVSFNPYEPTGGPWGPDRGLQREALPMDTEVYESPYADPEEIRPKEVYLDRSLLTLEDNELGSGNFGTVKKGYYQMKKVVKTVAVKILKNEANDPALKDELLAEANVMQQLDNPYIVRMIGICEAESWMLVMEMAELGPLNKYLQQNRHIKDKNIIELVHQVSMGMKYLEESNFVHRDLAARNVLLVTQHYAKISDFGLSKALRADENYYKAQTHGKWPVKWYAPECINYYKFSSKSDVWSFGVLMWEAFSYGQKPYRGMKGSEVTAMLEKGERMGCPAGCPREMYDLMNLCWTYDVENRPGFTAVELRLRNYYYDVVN

Test [6] concerns the target Toll-like receptor 8 (Homo sapiens) (UniProt Q9NR97). Nature of the test: Antagonist activity at human TLR8 expressed in HEK293 cells assessed as decrease in R848-induced NF-kappaB activation-mediated SEAP production at 10^-9 to 10^-5 M after 24 hrs by Quanti-blue-based assay. The format is cell-based. In outline: as §1
In test [7] the test system is HeLa. The test can be described thus: Cell cycle arrest in human HeLa cells assessed as accumulation at S phase at 10 uM after 24 hrs by propidium iodide staining based flow cytometry (reference value: 34.9%). In kind it is functional. The procedure, abridged: as §2
Test [8] concerns the target Mitogen-activated protein kinase 15 (Homo sapiens) (UniProt Q8TD08). The test can be described thus: Inhibition of wild-type human partial length ERK8 (M1 to P437 residues) expressed in bacterial expression system assessed as residual activity at 20 uM by Kinomescan method relative to control.
The target of test [9] is Proto-oncogene tyrosine-protein kinase Src (Homo sapiens) (UniProt P12931). Nature of the test: Inhibition of SRC (unknown origin) at 5 uM using KVEKIGEGTYGVVYK-amide as substrate by ADP-Glo kinase assay relative to control.
Test [10] concerns the target Toll-like receptor 5 (Homo sapiens) (UniProt O60602). Nature of the test: Antagonist activity at human TLR5 expressed in HEK293 cells assessed as decrease in flagellin-induced NF-kappaB activation-mediated SEAP production at 10^-9 to 10^-5 M after 24 hrs by Quanti-blue-based assay. In kind it is cell-based. The procedure, abridged: as §1
The target of test [11] is Proto-oncogene tyrosine-protein kinase Src (Mus musculus) (UniProt P05480). Nature of the test: Inhibition of LPS-induced SRC phosphorylation in mouse RAW264.7 cells preincubated for 1 hr followed by LPS stimulation for 30 mins by Western blot method. The format is cell-based. In outline:
as §3

Structures are written as SMILES. Calls of active or inactive are those of the source. The rule behind the calls is not given here.

Toll-like receptor 8 (Homo sapiens), sequence (Q9NR97 whole entry): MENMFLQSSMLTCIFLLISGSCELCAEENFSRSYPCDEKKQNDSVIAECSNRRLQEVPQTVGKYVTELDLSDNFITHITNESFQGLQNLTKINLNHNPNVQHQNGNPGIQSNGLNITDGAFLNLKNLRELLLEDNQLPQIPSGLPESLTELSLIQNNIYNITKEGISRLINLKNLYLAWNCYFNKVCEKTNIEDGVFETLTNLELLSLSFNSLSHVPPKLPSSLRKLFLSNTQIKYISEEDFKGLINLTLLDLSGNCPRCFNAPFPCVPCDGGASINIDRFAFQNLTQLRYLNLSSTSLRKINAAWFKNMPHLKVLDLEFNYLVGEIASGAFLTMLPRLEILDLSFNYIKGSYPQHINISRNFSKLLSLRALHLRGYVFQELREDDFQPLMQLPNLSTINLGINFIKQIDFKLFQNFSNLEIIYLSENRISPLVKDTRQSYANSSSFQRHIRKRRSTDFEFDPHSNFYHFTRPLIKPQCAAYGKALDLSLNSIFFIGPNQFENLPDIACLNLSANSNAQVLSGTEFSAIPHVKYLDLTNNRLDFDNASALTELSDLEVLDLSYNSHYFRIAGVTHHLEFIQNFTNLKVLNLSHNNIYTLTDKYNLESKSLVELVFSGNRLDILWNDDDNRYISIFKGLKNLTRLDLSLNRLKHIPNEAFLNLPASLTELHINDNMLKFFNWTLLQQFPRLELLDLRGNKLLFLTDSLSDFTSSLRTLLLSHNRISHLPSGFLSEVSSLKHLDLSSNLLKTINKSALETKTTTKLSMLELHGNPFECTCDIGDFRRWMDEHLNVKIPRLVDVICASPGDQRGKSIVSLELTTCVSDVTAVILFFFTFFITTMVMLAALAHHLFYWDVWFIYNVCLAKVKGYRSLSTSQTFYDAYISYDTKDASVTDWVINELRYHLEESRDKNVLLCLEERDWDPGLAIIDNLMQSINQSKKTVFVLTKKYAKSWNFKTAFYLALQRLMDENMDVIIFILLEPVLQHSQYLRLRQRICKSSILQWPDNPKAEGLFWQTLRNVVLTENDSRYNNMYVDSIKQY
Proto-oncogene tyrosine-protein kinase Src (Mus musculus), sequence (P05480 2-535 limits assumed): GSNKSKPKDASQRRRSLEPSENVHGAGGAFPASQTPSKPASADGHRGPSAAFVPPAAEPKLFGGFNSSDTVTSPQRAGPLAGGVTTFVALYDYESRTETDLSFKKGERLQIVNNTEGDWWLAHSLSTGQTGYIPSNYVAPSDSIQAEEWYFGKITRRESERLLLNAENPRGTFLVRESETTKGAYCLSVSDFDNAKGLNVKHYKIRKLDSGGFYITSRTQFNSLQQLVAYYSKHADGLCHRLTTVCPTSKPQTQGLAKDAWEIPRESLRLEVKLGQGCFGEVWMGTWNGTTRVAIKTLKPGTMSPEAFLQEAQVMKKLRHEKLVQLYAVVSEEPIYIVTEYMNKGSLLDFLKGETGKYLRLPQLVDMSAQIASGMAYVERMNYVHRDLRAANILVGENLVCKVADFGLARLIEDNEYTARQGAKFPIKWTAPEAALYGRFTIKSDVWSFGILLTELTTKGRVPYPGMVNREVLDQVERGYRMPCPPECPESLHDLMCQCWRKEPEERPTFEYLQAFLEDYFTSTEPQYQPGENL
Toll-like receptor 5 (Homo sapiens), sequence (O60602 whole entry): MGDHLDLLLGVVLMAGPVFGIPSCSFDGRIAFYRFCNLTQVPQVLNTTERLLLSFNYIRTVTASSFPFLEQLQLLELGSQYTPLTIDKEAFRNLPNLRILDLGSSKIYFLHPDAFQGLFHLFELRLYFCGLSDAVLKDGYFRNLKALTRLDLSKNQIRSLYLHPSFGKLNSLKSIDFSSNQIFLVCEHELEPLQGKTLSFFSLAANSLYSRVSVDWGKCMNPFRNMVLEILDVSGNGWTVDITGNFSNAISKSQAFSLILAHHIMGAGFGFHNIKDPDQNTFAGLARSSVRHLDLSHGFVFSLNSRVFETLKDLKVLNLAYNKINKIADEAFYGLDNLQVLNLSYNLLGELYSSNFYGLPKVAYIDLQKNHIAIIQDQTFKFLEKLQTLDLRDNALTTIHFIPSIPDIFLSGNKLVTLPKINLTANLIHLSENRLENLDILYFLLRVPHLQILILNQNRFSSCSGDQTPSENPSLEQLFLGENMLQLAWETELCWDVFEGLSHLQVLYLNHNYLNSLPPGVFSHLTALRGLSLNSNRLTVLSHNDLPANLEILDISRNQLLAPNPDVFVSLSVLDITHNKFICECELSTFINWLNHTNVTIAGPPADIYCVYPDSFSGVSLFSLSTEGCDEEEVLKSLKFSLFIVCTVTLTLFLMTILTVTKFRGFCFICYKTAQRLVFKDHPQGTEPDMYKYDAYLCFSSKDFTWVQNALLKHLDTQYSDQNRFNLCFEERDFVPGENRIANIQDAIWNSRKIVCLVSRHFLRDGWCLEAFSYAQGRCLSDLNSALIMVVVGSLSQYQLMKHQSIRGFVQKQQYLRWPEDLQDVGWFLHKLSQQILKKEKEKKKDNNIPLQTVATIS
Mitogen-activated protein kinase 15 (Homo sapiens), sequence (Q8TD08 whole entry, the tested form may be a part): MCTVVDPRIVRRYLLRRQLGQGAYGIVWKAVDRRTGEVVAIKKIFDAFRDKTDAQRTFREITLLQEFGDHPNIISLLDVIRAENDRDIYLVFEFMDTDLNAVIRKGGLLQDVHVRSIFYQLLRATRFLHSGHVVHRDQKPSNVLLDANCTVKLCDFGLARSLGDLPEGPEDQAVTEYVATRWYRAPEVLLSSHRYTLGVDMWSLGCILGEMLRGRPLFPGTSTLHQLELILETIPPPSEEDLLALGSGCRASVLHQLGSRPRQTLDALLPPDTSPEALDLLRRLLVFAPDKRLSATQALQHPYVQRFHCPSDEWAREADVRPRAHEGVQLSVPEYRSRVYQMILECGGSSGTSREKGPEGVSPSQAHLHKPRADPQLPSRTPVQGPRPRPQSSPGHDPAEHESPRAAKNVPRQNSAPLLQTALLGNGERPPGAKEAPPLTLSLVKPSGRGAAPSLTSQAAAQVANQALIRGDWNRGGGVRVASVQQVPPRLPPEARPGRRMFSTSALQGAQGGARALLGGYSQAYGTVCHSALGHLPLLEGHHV

As for `O=C(NNC(=O)c1csc(-c2ccc(Cl)cc2Cl)n1)c1ccccn1`, the inhibition entry in test [1], in test [6] and in [10] was “Active” each time. For the same compound, the IC50 in [2] was 720 nM. In addition, the Activity stood at 3.6% in test [3], 75% in test [4], 41.7% in [7] and 44% in [8]. Moreover, the values for the inhibition result in test [5], in [9] and in test [11] were “Dose-dependent effect”, < 50% and “Dose-dependent effect”, respectively.
